Assay [1] has as its target T1, Glucocorticoid receptor (Homo sapiens) (UniProt P04150).
T1 sequence (whole entry): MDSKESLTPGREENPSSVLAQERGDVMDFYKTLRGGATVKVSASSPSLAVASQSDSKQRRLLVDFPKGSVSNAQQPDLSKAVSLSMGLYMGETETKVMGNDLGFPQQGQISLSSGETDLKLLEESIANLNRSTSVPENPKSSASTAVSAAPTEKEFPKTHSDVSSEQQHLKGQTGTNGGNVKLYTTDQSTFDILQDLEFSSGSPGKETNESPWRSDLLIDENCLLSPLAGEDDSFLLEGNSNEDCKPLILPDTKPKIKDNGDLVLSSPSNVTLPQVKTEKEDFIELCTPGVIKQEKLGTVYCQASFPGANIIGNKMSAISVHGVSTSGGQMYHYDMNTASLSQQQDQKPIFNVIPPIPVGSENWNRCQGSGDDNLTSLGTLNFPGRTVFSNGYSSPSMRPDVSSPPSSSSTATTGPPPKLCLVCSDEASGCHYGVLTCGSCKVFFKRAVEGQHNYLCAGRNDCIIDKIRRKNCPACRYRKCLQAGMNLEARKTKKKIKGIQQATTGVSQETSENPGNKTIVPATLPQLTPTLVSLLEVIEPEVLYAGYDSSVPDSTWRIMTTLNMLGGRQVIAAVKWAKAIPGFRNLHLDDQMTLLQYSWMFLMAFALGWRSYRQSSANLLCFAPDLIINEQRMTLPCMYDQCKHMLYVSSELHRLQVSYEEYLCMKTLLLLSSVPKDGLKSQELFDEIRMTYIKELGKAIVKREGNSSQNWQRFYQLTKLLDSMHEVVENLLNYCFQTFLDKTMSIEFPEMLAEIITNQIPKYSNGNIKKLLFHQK
Nature of the assay: Partial agonist activity at glucocorticoid receptor (unknown origin) by fluorescence assay.

For assay [2], the target named is T2, Androgen receptor (Homo sapiens, UniProt P10275).
T2 sequence (P10275 whole entry): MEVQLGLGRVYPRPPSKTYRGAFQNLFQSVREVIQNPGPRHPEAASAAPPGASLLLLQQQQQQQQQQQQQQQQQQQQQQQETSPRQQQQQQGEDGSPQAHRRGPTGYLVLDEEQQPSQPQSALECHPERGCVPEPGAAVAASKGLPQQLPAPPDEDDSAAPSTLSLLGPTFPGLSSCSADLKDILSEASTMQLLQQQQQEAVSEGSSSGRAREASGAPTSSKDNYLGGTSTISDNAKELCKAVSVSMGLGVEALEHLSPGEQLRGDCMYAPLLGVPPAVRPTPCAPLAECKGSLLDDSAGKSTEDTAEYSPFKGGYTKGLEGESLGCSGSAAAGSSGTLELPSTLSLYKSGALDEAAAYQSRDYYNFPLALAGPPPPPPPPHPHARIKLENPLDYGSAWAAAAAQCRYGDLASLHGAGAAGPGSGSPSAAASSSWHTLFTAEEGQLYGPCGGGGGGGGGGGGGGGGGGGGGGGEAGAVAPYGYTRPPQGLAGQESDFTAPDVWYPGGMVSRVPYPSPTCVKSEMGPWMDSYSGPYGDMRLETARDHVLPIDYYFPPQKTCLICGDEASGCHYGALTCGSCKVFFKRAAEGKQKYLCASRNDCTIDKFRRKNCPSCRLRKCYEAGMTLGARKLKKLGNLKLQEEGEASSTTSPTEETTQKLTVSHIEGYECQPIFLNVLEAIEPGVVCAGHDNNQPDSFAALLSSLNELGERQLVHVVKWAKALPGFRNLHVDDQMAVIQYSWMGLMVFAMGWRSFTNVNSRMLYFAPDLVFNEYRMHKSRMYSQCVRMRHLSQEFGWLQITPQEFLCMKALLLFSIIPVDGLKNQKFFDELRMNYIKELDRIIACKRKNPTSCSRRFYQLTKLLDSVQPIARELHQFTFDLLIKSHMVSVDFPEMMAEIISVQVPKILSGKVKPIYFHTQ
Nature of the assay: Binding affinity to androgen receptor (unknown origin) by fluorescence assay. Put shortly: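 Fluorescence polarization competition between test compound and a fluorescently labeled ligand for binding to full-length receptor or its ligand binding domain. IC50 was fit to the signal by four-parameter logistic equation. Ki = IC50/(1 + ligand concentration/Kd) (Cheng–Prusoff).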

In assay [3] the target is T3, Glucocorticoid receptor (Homo sapiens, UniProt P04150).
T3 sequence (P04150 whole entry): T1 sequence (whole entry)
Nature of the assay: Transactivation activity at glucocorticoid receptor ligand binding domain (unknown origin) expressed in human Hela cells co-expressing GAL4 DNA binding domain assessed as NP-1-stimulated GRE activation by luciferase reporter gene assay. Format: cell-based.

For assay [4], the target named is T1, Glucocorticoid receptor (Homo sapiens). Nature of the assay: Transactivation activity at glucocorticoid receptor ligand binding domain (unknown origin) expressed in human Hela cells co-expressing GAL4 DNA binding domain assessed as NP-1-stimulated GRE activation by luciferase reporter gene assay relative to dexamethasone. Format: cell-based. The essentials: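 HeLa line (NP-1) stably transfected with a GR-LBD chimera cloned into a GAL4 luciferase reporter was run in agonist mode. Direct GR-LBD activation was read as increased luciferase activity. […] Values are means of two or more experiments in triplicate.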

Assay [5] shares this target. Nature of the assay: Transrepression activity at glucocorticoid receptor in human A549 cells assessed as inhibition of IL1beta-stimulated NFkappaB-dependent E-selectin transcription by luciferase reporter gene assay relative to dexamethasone. It counts as cell-based. Put shortly: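 In A549 lung epithelial cells, NFkB activity was induced with IL-1β (0.5 ng/ml). Inhibition was quantitated as decreased luciferase activity. […] Values are means of two or more experiments in triplicate.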
A general note: A reporter such as luciferase makes a cellular process visible.

Assay [6] concerns the target T3, Glucocorticoid receptor. Put plainly: Transrepression activity at glucocorticoid receptor in human A549 cells assessed as inhibition of PMA-stimulated AP1 response element by luciferase reporter gene assay. Format: cell-based.

The structures appear in SMILES notation. Activity calls are given as the source filed them. The rule behind the calls is not given here. Some results are limits rather than exact numbers.

The Ki is a dissociation constant, usually derived from enzyme kinetics or from competition with a known ligand. A lower Ki goes with a stronger hold on the target. Usually EC50 stands for the concentration at which the effect is half-maximal. For the molecule `CC(C)(C)NC(=O)NCC(C)(C)[C@@H](c1ccccc1)c1ccc2c(cnn2-c2ccc(F)cc2)c1`, the result in assay [1] was Active. Moreover, the Ki in assay [2] was greater than 5 µM. The EC50 was 429 nM in assay [3] and 57 nM in assay [6]. Moreover, the figures for the Efficacy in assay [4] and in assay [5] were 12% and 65%, respectively.
Consider `CC(C)(CNS(=O)(=O)CC(F)(F)F)[C@@H](c1ccccc1)c1ccc2c(cnn2-c2ccc(F)cc2)c1`, for which the outcome in assay [1] was Active. The molecule also had a Ki in assay [2] greater than 5 µM. For the same molecule, the EC50 in assay [3] came out at 202 nM; in assay [6] it was 20.4 nM. Besides, the Efficacy turned out to be 24% in assay [4] and 86% in assay [5].
With `CC(C)(CNC(=O)CC(F)(F)F)[C@@H](c1ccccc1)c1ccc2c(cnn2-c2ccc(F)cc2)c1`, the inhibition constant (Ki) in assay [2] was greater than 5 µM. Besides, the EC50 in assay [3] is 129 nM; in assay [6], 12.4 nM. Also, the results for the Efficacy in assay [4] and in assay [5] were 65% and 90%, respectively.

(Values after ChEMBL document CHEMBL2424625, “Synthesis and structure-activity relationships of novel indazolyl glucocorticoid receptor partial agonists” (Bioorg Med Chem Lett, 2013).)
